Laboratory results reported in EPA's CvTdb concentration-time database.

How the values were obtained:
Mouse [1] = assay: concentration in plasma after dosing; details: 3 h; dosed: 2-Hydroxy-4-methoxybenzophenone; 50 mg/kg; iv; Male; B6C3F1
Rat [2] = assay: concentration in plasma after dosing; details: 0.25 h; dosed: 2-Hydroxy-4-methoxybenzophenone; 500 mg/kg; oral; Male; F344
Mouse [3] = assay: concentration in plasma after dosing; details: dosed: 2-Hydroxy-4-methoxybenzophenone, 100 mg/kg, oral, Male, B6C3F1
Mouse [4] = assay: concentration in plasma after dosing; details: 0.25 h; dosed: 2-Hydroxy-4-methoxybenzophenone; 50 mg/kg; iv; Female; B6C3F1
Mouse [5] = assay: concentration in plasma after dosing; details: 10 min; dosed: 2-Hydroxy-4-methoxybenzophenone; 250 mg/kg; oral; Male; B6C3F1
Rat [6] = assay: concentration in plasma after dosing; details: 4 h; dosed: 2-Hydroxy-4-methoxybenzophenone; 500 mg/kg; oral; Male; F344
Mouse [7] = assay: concentration in plasma after dosing; details: 0.25 h; dosed: 2-Hydroxy-4-methoxybenzophenone; 250 mg/kg; oral; Female; B6C3F1
Rat [8] = assay: concentration in plasma after dosing; details: 2 min; dosed: Methyleugenol; 37 mg/kg; oral; Female; F344/N
Rat [9] = assay: concentration in plasma after dosing; details: dosed: Methyleugenol, 37 mg/kg, iv, Female, F344
Rat [10] = assay: concentration in plasma after dosing; details: 1 h; dosed: Methyleugenol; 37 mg/kg; oral; Male; F344/N
Rat [11] = assay: concentration in plasma after dosing; details: dosed: Methyleugenol, 37 mg/kg, oral, Male, F344/N
Mouse [12] = assay: concentration in plasma after dosing; details: dosed: 2,4-Dichlorophenoxyacetic acid, 1.0 mg/kg, iv, Male, B6C3F1
Rat [13] = assay: concentration in plasma after dosing; details: dosed: 2,4-Dichlorophenoxyacetic acid, 2.0 mg/kg, iv, Male, Sprague-Dawley
Rat [14] = assay: concentration in plasma after dosing; details: 1.5 h; dosed: alpha-Thujone; 50 mg/kg; oral; Male; Harlan Sprague Dawley
Rat [15] = assay: concentration in brain after dosing; details: 0.5 h; dosed: alpha-Thujone; 25 mg/kg; oral; Male; Harlan Sprague Dawley
Rat [16] = assay: concentration in brain after dosing; details: 6 h; dosed: alpha-Thujone; 50 mg/kg; oral; Female; Harlan Sprague Dawley
Rat [17] = assay: concentration in brain after dosing; details: 2 min; dosed: alpha-Thujone; 25 mg/kg; oral; Male; Harlan Sprague Dawley
Rat [18] = assay: concentration in brain after dosing; details: 0.5 h; dosed: alpha-Thujone; 50 mg/kg; oral; Female; Harlan Sprague Dawley
Rat [19] = assay: concentration in plasma after dosing; details: 10 min; dosed: alpha-Thujone; 50 mg/kg; oral; Female; Harlan Sprague Dawley
human = assay: amount in urine after dosing (mg cumulative excretion); details: dosed: trichloroethylene, inhalation, duration: 8 hr
How it was run: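 A PubMed search, classifier screening and manual review identified published in vivo toxicokinetic studies, which together with two structured collections supplied concentration-versus-time and amount-versus-time points. Points were mostly digitised from plot screenshots with WebPlotDigitizer, otherwise copied from tables. Dose, route, subject details and medium were hand-curated from each paper, and sampling and analytical methods are those of the sources, often unreported.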

Rat [20] = assay: concentration in kidney after dosing; details: 24 h; dosed: Perfluorohexane-1-sulphonic acid – potassium salt; 16 mg/kg; oral; Female; Harlan Sprague Dawley
Rat [21] = assay: concentration in brain after dosing; details: 3 h; dosed: Perfluorohexane-1-sulphonic acid – potassium salt; 16 mg/kg; oral; Female; Harlan Sprague Dawley
Rat [22] = assay: concentration in plasma after dosing; details: dosed: Perfluorohexane-1-sulphonic acid – potassium salt, 4 mg/kg, oral, Male, F344
Rat [23] = assay: concentration in plasma after dosing; details: dosed: Pyridine, 5 mg/kg, iv, Male, F344

O=C(c1ccccc1)c1ccc(O)cc1O [2,4-Dihydroxybenzophenone]
Details	concentration in plasma [ng/mL]
Mouse [1]	202
Mouse [4]	903
Mouse [5]	392
Mouse [7]	437
Rat [2]	713
Rat [6]	124

Mouse [3]
Details	concentration in plasma [ng/mL]
0.25 h	433
2 h	177
2.5 min	185
3 h	119
10 min	301

C=CCc1ccc(OC)c(OC)c1 [Methyleugenol]
Details	concentration in plasma [ng/mL]
Rat [8]	308
Rat [10]	63.4

concentration in plasma [ng/mL]
Details	2 h	2 min	5 min	6 h
Rat [9]	–	43100	–	68
Rat [11]	41.7	–	191	–

O=C(O)COc1ccc(Cl)cc1Cl [2,4-Dichlorophenoxyacetic acid]
concentration in plasma [ng/mL]
Details	Mouse [12]	Rat [13]
0.25 h	8220	14100
0.5 h	6040	9550
0.75 h	–	5750
1 h	3120	–
2 h	–	2070
2.5 h	266	–
2.5 min	–	28500
3 h	1250	419
3.5 h	–	410
5 min	6550	–
10 min	–	10400

CC(C)[C@]12CC(=O)[C@H](C)[C@H]1C2 [alpha-Thujone]
Details	concentration in brain [ng/g]	concentration in plasma [ng/mL]
Rat [14]	–	360
Rat [15]	883	–
Rat [16]	200	–
Rat [17]	11.2	–
Rat [18]	878	–
Rat [19]	–	1160

OCC(Cl)(Cl)Cl [trichloroethanol]
human
Details	amount in urine
7.932 h, 97 ppm	111
7.949 h, 54 ppm	76.3
8.43 h, 97 ppm	104
8.618 h, 54 ppm	55.6
9.257 h, 97 ppm	96.4
23.71 h, 54 ppm	175
23.74 h, 97 ppm	288
24.11 h, 54 ppm	191
24.33 h, 97 ppm	255
24.69 h, 97 ppm	352
47.97 h, 97 ppm	393
47.99 h, 97 ppm	364
48.13 h, 97 ppm	417
49.69 h, 54 ppm	258
49.75 h, 54 ppm	291
71.65 h, 54 ppm	301
71.89 h, 54 ppm	323
72.02 h, 97 ppm	395
72.49 h, 97 ppm	431
72.5 h, 97 ppm	422
95.28 h, 54 ppm	314
95.43 h, 54 ppm	328
95.87 h, 97 ppm	444
95.88 h, 97 ppm	429
96.05 h, 97 ppm	408
119.38 h, 54 ppm	345
119.39 h, 54 ppm	327
119.52 h, 97 ppm	409
119.58 h, 97 ppm	452
119.67 h, 97 ppm	430
142.52 h, 54 ppm	348
142.61 h, 54 ppm	331
143.45 h, 97 ppm	458
143.64 h, 97 ppm	412
143.71 h, 97 ppm	433
166.64 h, 54 ppm	352
167.26 h, 97 ppm	433
167.33 h, 97 ppm	463
167.44 h, 97 ppm	411
191.64 h, 97 ppm	414
191.88 h, 97 ppm	432
192.11 h, 97 ppm	466

O=S(=O)([O-])C(F)(F)C(F)(F)C(F)(F)C(F)(F)C(F)(F)C(F)(F)F.[K+] [Perfluorohexane-1-sulphonic acid – potassium salt]
Details	concentration in brain [ng/g]	concentration in kidney [ng/g]
Rat [20]	–	22700
Rat [21]	1340	–

Rat [22]
Details	concentration in plasma [ng/mL]
3 h	28000
24 h	31600
1200 h	3240

c1ccncc1 [Pyridine]
Rat [23]
Details	concentration in plasma [ng/mL]
0.25 h	3730
6 h	1300
